Screening data: PubChem BioAssay, The Scripps Research Institute Molecular Screening Center
Sampled rows, rich in hits. Any-hit rate of the full collection: about 2.3%.
TAAR1 ag = agonists of human TAAR1; Q96RJ0; CHO RD-HGA16 TAAR1, Fluo-8 calcium fluorescence; vehicle wells 0%, saturating PEA agonist 100%; activation, % at 3 µM; 0.99% of 360,000 active;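 active = activation above the mean activation of all test compounds in the run plus 3 SD, cut at about 38% in these data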
Target sequence (Q96RJ0 whole entry, looked up): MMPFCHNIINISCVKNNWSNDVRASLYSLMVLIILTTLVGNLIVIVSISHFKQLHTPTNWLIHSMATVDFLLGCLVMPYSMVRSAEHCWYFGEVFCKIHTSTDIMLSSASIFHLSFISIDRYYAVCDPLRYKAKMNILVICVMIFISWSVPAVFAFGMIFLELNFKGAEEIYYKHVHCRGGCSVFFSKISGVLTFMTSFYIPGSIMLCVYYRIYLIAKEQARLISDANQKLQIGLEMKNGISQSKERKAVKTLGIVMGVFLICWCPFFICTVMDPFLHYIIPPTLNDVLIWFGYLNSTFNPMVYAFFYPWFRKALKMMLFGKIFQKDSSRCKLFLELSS
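Assay system: CHO-derived RD-HGA16 cells with stable Gα16 and human TAAR1; timing: 17-24 h seeding, 75 min 37 °C dye, 30 min RT; read-out: % activation from peak over basal fluorescence ratio, DMSO-to-PEA scaled; measured by: kinetic Fluo-8 calcium fluorescence; benchmarks: low control DMSO, high control PEA (EC100); doses: 3 µM single concentration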
OXTR potentiate = human OXTR potentiation; P30559; CHO-OTR cells, Fluo-8 calcium fluorescence, potentiator mode; 0% = oxytocin EC15, 100% = EC100; activation, % at 3 µM; 0.061% of 320,000 active;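 active = activation above that plate's cutoff, the mean activation of tested compounds plus 3 SD, cut at about 6.6% in these data, passing the limit was not always enough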;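 also: 100% uses oxytocin at 75 nM as the full agonist control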
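Dosing: Single dose, 3.0 µM nominal final compound concentration | Material: Human OTR in CHO cells | Technique: Kinetic Fluo-8 calcium fluorescence | Benchmarks: EC15 oxytocin alone as 0%, 75 nM oxytocin as 100% | Probe or stimulus: Oxytocin at about EC15, sub-maximal agonist stimulus | Incubation: Compound 6 min at room temperature before oxytocin, 100 s read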
TAAR1 antag = antagonists of human TAAR1; Q96RJ0; CHO RD-HGA16 TAAR1, Fluo-8 calcium fluorescence, antagonist; inhibition, % at 3 µM; 1.5% of 360,000 active;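 active = inhibition above a per-plate cutoff, the mean inhibition of test compounds on that plate plus 3 SD, cut at about 49% in these data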;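 also: 0% = DMSO plus EC80 beta-PEA response and 100% = DMSO alone without agonist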
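System: CHO RD-HGA16 cells bearing hTAAR1. Reagent: EC80 β-phenethylamine stimulus. Schedule: seeding 17-24 h prior, 75-min 37 °C, 30-min RT dye loading. Signal: Fluo-8 intracellular calcium dye fluorescence, real-time kinetic reads. Read-out: % inhibition from peak post-agonist over basal fluorescence ratio. Benchmarks: vehicle wells and EC80 agonist wells. Replicates: n of 1.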
OXTR agonist = agonists of human oxytocin receptor; P30559; CHO-OTR cells, Fluo-8 calcium fluorescence; normalized: DMSO 0%, oxytocin 100%; activation, % at 3 µM; 0.32% of 320,000 active; AID 2435;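 active = activation above the mean of all tested compounds plus 3 SD, cutoff set per screening run, cut at about 20% in these data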;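 also: peak over basal fluorescence ratio from a 100 s FLIPR kinetic read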
V1aR counter = counter-screen for oxytocin receptor agonists: human V1a receptor agonists; P37288; activation, % at 3 µM; CHO-V1R cells, Fluo-8 calcium fluorescence, agonist mode; 0% DMSO, 100% 3 nM vasopressin; 0.25% of 320,000 active;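 active = activation above the mean activation of all tested compounds plus 3 SD, per screening run, cut at about 20% in these data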;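 also: signal is peak over basal fluorescence ratio across a 100 second FLIPR read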
nonsel antag count = nonselective antagonist in TAAR1 antagonist counter-screen; counterscreen cell line, calcium fluorescence, antagonist mode; 77% of 2,400 active; inhibition, % at 3 µM; AID 651780; shares compounds with TAAR1 antag; in the data active = inhibition above about 22%;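 also: CHO-Ga16 host cells stimulated with ATP at an EC80 level; 0% = agonist EC80 plus vehicle and 100% = vehicle without agonist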
TAAR1 antag conf = human TAAR1 antagonism, confirmed; shares compounds with TAAR1 antag; 40% of 2,400 active; TAAR1-expressing cells, fluorescence antagonist read-out; inhibition, % at 3 µM; in the data active = inhibition above about 49%;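 also: CHO-Ga16 host cells challenged with agonist PEA near its EC80; 0% = agonist at EC80 plus vehicle and 100% = vehicle with no agonist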
Ga16 nonsel ag = counter-screen for TAAR1 antagonists: nonselective Ga16 agonists | shares compounds with TAAR1 antag | Ga16-expressing cells, calcium fluorescence, agonist counterscreen | activation, % at 3 µM | 18% of 2,400 active; in the data active = activation above about 12%;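 also: 0% = vehicle wells and 100% = saturating stimulus response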
TAAR1 ag counter = TAAR1 agonism, antagonist counter-screen; shares compounds with TAAR1 antag; 2% of 2,400 active; activation, % at 3 µM; hTAAR1 cell line, fluorescence activation, agonist mode; in the data active = activation above about 37%;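 also: CHO cells stably expressing TAAR1 with calcium dye readout; 0% = DMSO vehicle and 100% = full agonist response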
The depositor's hits bear a star; . = no result given.

SMILES	TAAR1 ag	OXTR potentiate	TAAR1 antag	OXTR agonist	V1aR counter	nonsel antag count	TAAR1 antag conf	Ga16 nonsel ag	TAAR1 ag counter
Cc1ccc(C)c(N2CCN(C(=O)C34CC5CC(C3)CC(n3nnc(C)n3)(C5)C4)CC2)c1	7	-15	59*	-3	-2	35*	43	7	5
COCC1CN(CCc2ccc(F)cc2)S(=O)(=O)c2c(F)cccc2O1 (configuration not stated)	5	.	-3	.	.	.	.	.	.
COc1ccccc1-c1cc(NC(C)=O)c2ncc(-c3cccc(C(F)(F)F)c3)n2c1	1	.	59*	.	.	32*	51*	6	20
CCN(CC)c1ccc2cc(C(N)=O)c(=O)oc2c1	10	-5	-2	0	1	.	.	.	.
CC(=O)c1ccc(S(=O)(=O)N(C)CCCC(=O)N2CCN(c3ncccn3)CC2)cc1	0	-3	16	2	2	.	.	.	.
COc1ccc(/C=N/n2cncn2)cc1Cn1cc([N+](=O)[O-])cn1	0	-5	1	0	-1	.	.	.	.
Cc1ccccc1Cn1nc(C)c(NC(=O)c2noc3c2CC(C(C)(C)C)CC3)c1C (configuration not stated)	6	-3	-12	-1	-1	.	.	.	.
CC(=O)N1CCN(CC(O)COc2ccc(S(=O)(=O)N3CCOCC3)cc2)CC1 (configuration not stated)	0	3	26	1	1	.	.	.	.
Cc1cc(N(CCO)CCO)nc(-n2nc(C)cc2C)n1	5	1	-3	0	2	.	.	.	.
COc1ccc2ccc(C(C)(C(C)=O)C(=O)OC(C)C)cc2c1 (configuration not stated)	9	-4	2	-1	-1	.	.	.	.
Cn1c(=O)c(C(=O)NNC(=O)c2ccccc2Br)c(O)c2ccccc21	12	-5	-25	0	2	.	.	.	.
Cc1cc(C)c2nc(-c3ccccc3)ccc2c1	0	.	-20	.	.	.	.	.	.
CC1C(=O)N(Cc2cn(CCC3OCCCO3)nn2)CCS(=O)(=O)N1Cc1ccc(-c2ccc(Cl)cc2)cc1 (configuration not stated)	19	.	87*	.	.	45*	59*	16*	10
C/C(=N\OCc1nc2ccccc2c(=O)n1/N=C/c1cc([N+](=O)[O-])ccc1O)c1ccccc1	9	-8	64*	9	13	31*	47	8	5
COC(=O)C1=C(C)N(Cc2cccc(C(F)(F)F)c2)C(=NCc2ccccc2C(F)(F)F)NC1c1cccc(F)c1 (configuration not stated)	6	.	3	.	.	.	.	.	.
O=C(c1c[nH]c2ccccc12)C(O)C(c1ccccc1)N1CCOCC1 (configuration not stated)	9	-3	1	2	0	.	.	.	.
COC(=O)C1=NN(C(=O)c2ccccc2)C(O)(c2ccc([N+](=O)[O-])cc2)C1 (configuration not stated)	19	.	-8	.	.	.	.	.	.
CC(=O)N1CCN(c2ccccc2NC(=O)c2ccc(-c3cccc([N+](=O)[O-])c3)o2)CC1	10	-3	66*	-1	0	28*	49*	7	4
COc1ccc(C2=CC(=O)C[C@H](c3ccc(F)cc3)C2)cc1OC	4	-6	92*	-1	-1	16	51*	0	-3
COC(=O)C(CC(C)C)N(Cc1ccc(Br)cc1)S(=O)(=O)CCl (configuration not stated)	2	.	19	.	.	.	.	.	.
N#CC(c1ccc(Cl)cc1)c1nc2ccccc2nc1C(F)(F)F (configuration not stated)	-1	-5	57*	-1	0	7	31	1	-2
C=CCN1C(=O)C(CC(=O)O)SC1=Nc1ccc(C(=O)O)cc1 (configuration not stated)	0	-6	-6	0	1	.	.	.	.
C[C@@H]1CN([C@@H](C)CO)C(=O)c2cc(Br)cnc2O[C@@H]1CN(C)Cc1ccccn1	4	.	3	.	.	.	.	.	.
COc1ccc(CN2C(=O)C(CC(=O)NCCc3ccccn3)CC(C(=O)N(C(C)C)C(C)C)=C2C)cc1 (configuration not stated)	13	.	-15	.	.	.	.	.	.
CCN(CC)C(=O)c1cccc(-c2csc(C(C)(O)c3cccc(F)c3)n2)c1 (configuration not stated)	11	.	80*	.	.	43*	57*	12*	11
SMILES	TAAR1 ag	OXTR potentiate	TAAR1 antag	OXTR agonist	V1aR counter	nonsel antag count	TAAR1 antag conf	Ga16 nonsel ag	TAAR1 ag counter
COc1ccc(CCNC(=O)c2ccc(-c3cccc([N+](=O)[O-])c3)o2)cc1OC	25	-14	60*	-1	0	28*	46	15*	14
COc1cc(-c2noc(C)c2C#Cc2ccsc2)cc(OC)c1OC	28	-10	65*	0	1	18	34	6	20
COc1cc(-c2cc(C(=O)NCc3ccco3)c3ccccc3n2)cc(OC)c1OC	11	-6	57*	5	4	23*	42	8	7
N#Cc1ccccc1S(=O)(=O)N1CCN(CC(=O)Nc2ccccc2C(=O)NC2CC2)CC1	14	-2	56*	-1	1	24*	47	8	10
COc1ccc(N(Cc2cc3ccccc3[nH]c2=O)S(=O)(=O)c2ccc(C)cc2)cc1	1	-8	55*	0	0	21	36	8	9
CNc1ccc(S(=O)(=O)NCC(=O)OC(C)C(=O)N(C)Cc2ccccc2)cc1[N+](=O)[O-] (configuration not stated)	4	-4	-7	0	1	.	.	.	.
CCCc1cc2c(O)ccc(O)c2c(=O)o1	-1	.	-12	.	.	.	.	.	.
CC(C)Nc1nnc(SCC(=O)Nc2ccc3c(c2)C(=O)c2ccccc2C3=O)s1	22	-7	68*	5	5	47*	59*	15*	16
CCCCNc1c(-c2cccc(-c3cc(C(C)=O)cs3)c2)nc2cc(C)ccn12	14	-10	78*	-2	0	31*	53*	11	10
Cc1ccc(-c2cc(C(=O)Nc3ccccc3C(N)=O)c3ccccc3n2)o1	23	-2	66*	-1	0	34*	54*	13*	12
